TRPC4 act: TRPC4 (mouse) channel activation; B-score at 10 µM; actives 0.49% (n = 310,000); Q9QUQ5; AID 2237; HEK293 TRPC4beta/mu-opioid, Fluo4 calcium fluorescence; active compounds read high;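 active = B-score above 5 SD of library B-scores, and initial fluorescence ratio not above library mean plus 5 SD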;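 also: positive B-score marks a calcium rise read as TRPC4 activation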
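system = HEK293 cells stably co-expressing mouse TRPC4beta and mu-opioid receptor | schedule = Fluo4 dye loading 45 min at room temperature, 110 s recording | measure = B-scored integrated calcium fluorescence ratio | signal = Fluo4 calcium-sensitive dye fluorescence, kinetic, 1 Hz baseline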
TRPC6 inh: mouse TRPC6 channel inhibition; Q61143; HEK293-TRPC6, membrane potential dye, ACh-evoked depolarization; active compounds read low; B-score at 10 µM; actives 1.1% (n = 310,000); AID 2553;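 active = B-score under library mean minus 3 SD, initial fluorescence not abnormally high, positive integrated signal ratio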;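 also: B-score derived from integrated fluorescence ratio over the kinetic read; more negative B-score means stronger inhibition of depolarization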
TRPC6 act: mouse TRPC6 channel activation; HEK293-TRPC6 membrane potential dye fluorescence; active compounds read high; actives 0.13% (n = 310,000); B-score at 10 µM;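 active = B-score of the integrated fluorescence ratio above library mean plus 3 SD, and starting fluorescence ratio within library mean plus 5 SD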;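 also: higher score means more depolarization so channel activation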
TRPC4 inh: inhibitors of mouse TRPC4 channel. HEK293 TRPC4beta/mu-opioid, DAMGO-evoked Fluo4 calcium flux; active compounds read low. AID 2247. Q9QUQ5. B-score at 10 µM. actives 0.39% (n = 300,000);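 active = B-score over 3 SD under the library average, no early fluorescence shift, positive overall ratio signal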
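Material: HEK293 cells with stable TRPC4beta plus mu-opioid receptor expression; probe or stimulus: DAMGO in two steps, submaximal then maximal; technique: Fluo4 calcium fluorescence by kinetic imaging, 5 s 1 Hz baseline; measure: integrated fluorescence ratio relative to baseline, converted to per-well B score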
TRPC4 PAM: allosteric potentiators of mouse TRPC4 channel; Q9QUQ5; HEK293 TRPC4beta/mu-opioid, DAMGO EC20, Fluo-4 Ca2+ flux; active compounds read high; B-score at 10 µM; actives 0.42% (n = 310,000); AID 2227;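 active = B-score of calcium response area above 5 SD of library B-scores, with initial fluorescence ratio within 5 SD of library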;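 also: B-score of integrated fluorescence ratio over time as area under calcium response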
TRPC4 spec 2: second selectivity test of TRPC6 inhibitors: effect on mouse TRPC4. HEK293 TRPC4/MOR, membrane potential dye fluorescence; channel activated by saturating DAMGO dose. AID 2776. inhibition, % at 10 µM. shares compounds with TRPC6 inh. actives 42% (n = 920);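 active = compounds whose fluorescence signal differed from control wells by over 3 SD, either direction, in both duplicate plates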
TRPC4 spec: tests whether TRPC6 inhibitors also affect mouse TRPC4; actives 61% (n = 920); activity change, negative = inhibition, % at 10 µM; HEK293 TRPC4/mu-opioid, membrane potential fluorescence; shares compounds with TRPC6 inh;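 active = rise or fall in signal beyond 3 SD of buffer-only wells in both replicate plates, either sign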;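 also: integrated kinetic ratio of fluorescence range over baseline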
HEK293 MPD ctr 2-1: second check of TRPC6 inhibitor effects in parental HEK293 cells; shares compounds with TRPC6 inh; parental HEK293 membrane potential dye fluorescence; maximal acetylcholine challenge after compound addition; actives 31% (n = 920); AID 2779; signal change vs control, % at 10 µM;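 active = membrane potential signal moving either way by over 3 SD of the maximum-effect control, in both duplicate plates, meaning non-specific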
HEK293 MPD ctr-1: parental HEK293 nonspecific activity of TRPC6 inhibitors; shares compounds with TRPC6 inh; parental HEK293 membrane potential dye fluorescence; membrane potential signal change, % at 10 µM; actives 60% (n = 920);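 active = membrane potential signal shifting up or down by more than 3 SD of buffer-only wells, on both duplicate plates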
HEK293 MPD ctr-2: parental HEK293 nonspecific activity of TRPC6 modulators. shares compounds with TRPC6 inh. membrane potential dye fluorescence. membrane potential signal change, % at 10 µM. actives 51% (n = 2,400);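 active = membrane potential signal moves up or down beyond 5 SD from buffer-only wells, on both duplicate plates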
HEK293 MPD ctr 2-2: second counter-screen for TRPC6 modulators: effect in parental HEK293 cells; shares compounds with TRPC6 inh; membrane potential dye fluorescence; after compound, maximal acetylcholine stimulation; inhibition, % at 10 µM; actives 14% (n = 2,400);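 active = membrane potential signal drops by more than 5 SD from the mean control signal, in both duplicate plates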;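 also: plate controls were acetylcholine ECmax control wells for no effect and buffer only wells for full effect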
TRPC4/MOR mod: tests whether TRPC6 modulators also affect mouse TRPC4; shares compounds with TRPC6 inh; HEK293 TRPC4/mu-opioid, membrane potential fluorescence; percent change from control (negative = decrease, positive = increase), % at 10 µM; actives 69% (n = 2,400); AID 488927;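 active = membrane potential signal moved up or down beyond 5 SD of buffer control wells, in both duplicate plates, actives on both sides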;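 also: plate controls were assay buffer wells for no effect and DAMGO maximal-effect wells for full effect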
TRPC4 ctr inh 2: second selectivity test of TRPC6 modulators against mouse TRPC4. shares compounds with TRPC6 inh. HEK293 TRPC4/mu-opioid, membrane potential dye fluorescence; stimulated with maximal-effect DAMGO. inhibition, % at 10 µM. actives 55% (n = 2,400);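 active = drop in membrane potential signal beyond 5 SD of the control wells in both duplicate plates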;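 also: TRPC4 counter screen for TRPC6 hits run under conditions tuned for TRPC6 not TRPC4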
TRPC6 block conf: mouse TRPC6 inhibitor confirmation; shares compounds with TRPC6 inh; HEK293-TRPC6, membrane potential dye, ACh-evoked depolarization; inhibition, % at 10 µM; actives 43% (n = 3,300); AID 488960;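 active = fluorescence ratio falls more than 5 SD below the full-stimulation control mean, in both duplicate runs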;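 also: integrated fluorescence ratio of peak minus minimum over baseline after agonist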
TRPC6 act conf: confirmation of mouse TRPC6 activators; shares compounds with TRPC6 inh; HEK293-TRPC6 membrane potential dye fluorescence, FDSS; activation, % at 10 µM; actives 11% (n = 2,800); AID 488961;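 active = ratio signal rise beyond 5 SD above unstimulated control wells' mean, seen in both duplicate runs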;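 also: plate controls were buffer EC0 wells for no effect and acetylcholine ECmax response for full effect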
The depositor's hits bear a star. An excerpt weighted towards active compounds, which were near 2.3% of everything screened.

O=C1C(NS(=O)(=O)c2ccc(Br)cc2)=C(N2CCCCC2)C(=O)c2ccccc21 was read as TRPC4 act inactive, TRPC6 inh -6.3*, TRPC6 act inactive, TRPC4 inh inactive, TRPC4 PAM inactive, HEK293 MPD ctr-2 inactive, HEK293 MPD ctr 2-2 inactive, TRPC4/MOR mod -20%*, TRPC4 ctr inh 2 72%*, TRPC6 block conf inactive and TRPC6 act conf inactive.
`CCOC(=O)c1c(N2C(=O)CC(Sc3ccccc3C(=O)O)C2=O)sc2c1CCCC2` (stereo unspecified) gave TRPC4 act inactive, TRPC6 inh inactive, TRPC6 act 18*, TRPC4 inh inactive, TRPC4 PAM inactive, HEK293 MPD ctr-2 147%*, HEK293 MPD ctr 2-2 inactive, TRPC4/MOR mod 8.0%*, TRPC4 ctr inh 2 inactive, TRPC6 block conf inactive and TRPC6 act conf 120%*.
Screening COc1cc(/C=C2\C(=O)ON=C2c2ccccc2)cc(Br)c1O returned TRPC4 act inactive, TRPC6 inh inactive, TRPC6 act 16*, TRPC4 inh inactive, TRPC4 PAM inactive, HEK293 MPD ctr-2 906%*, HEK293 MPD ctr 2-2 inactive, TRPC4/MOR mod 74%*, TRPC4 ctr inh 2 inactive, TRPC6 block conf inactive and TRPC6 act conf 148%*.
`CCOc1cccc2sc(N(CCCN(C)C)C(=O)c3ccc(S(=O)(=O)N(CC)Cc4ccccc4)cc3)nc12` gave TRPC4 act inactive, TRPC6 inh inactive, TRPC6 act inactive, TRPC4 inh inactive and TRPC4 PAM inactive.
`Cc1cccc(NS(=O)(=O)c2cccc(C(=O)N3CCN(c4ccccn4)CC3)c2)c1` gave TRPC4 act inactive, TRPC6 inh -10*, TRPC6 act inactive, TRPC4 inh inactive, TRPC4 PAM inactive, TRPC4 spec 2 inactive, TRPC4 spec 2.7%*, HEK293 MPD ctr 2-1 220%*, HEK293 MPD ctr-1 1.3%* and TRPC6 block conf 79%*.
Screening CCOC(=O)CCCCCN1C(=O)c2cccc3cccc(c23)C1=O returned TRPC4 act inactive, TRPC6 inh inactive, TRPC6 act inactive, TRPC4 inh inactive and TRPC4 PAM inactive.

Bioassay records: PubChem, Johns Hopkins Ion Channel Center
